ChEMBL document CHEMBL4177755, “Combating Drug-Resistant Fungi with Novel Imperfectly Amphipathic Palindromic Peptides” (J Med Chem, 2018)
Values after ≈ are worked out from the molar mass of the structure shown. Bridge positions count the residues as written; N and C are the ends. Square brackets hold non-standard residues; d marks the D form. Peptide text beside a SMILES is read from it. * marks the point of attachment. X1 = CC[C@H](C)CCCCC(=O)*; Dab = NCC[C@H](N)C(=O)O

What was measured:
Escherichia coli [1] = assay: Antibacterial activity against Escherichia coli 1005 after 24 hrs; format: functional; conditions: Escherichia coli, 1005, 24 h
How it was run: (§1)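 Broth microdilution. Mid-log bacteria in MHB at a final (0.5−1) × 10^5 CFU/mL were mixed with equal volumes of peptide serially diluted in 0.2% BSA. Plates were incubated 24 h at 37 °C and read at A492. MIC is the lowest concentration inhibiting 95% of growth. Each test was repeated at least 3 times.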

Escherichia coli [2] = assay: Antibacterial activity against Escherichia coli ATCC 25922 after 18 hrs in presence of 50% human heat-inactivated serum by broth dilution method; format: functional; conditions: ATCC 25922, 18 h
Escherichia coli [3] = assay: Antibacterial activity against Escherichia coli ATCC 25922 after 18 hrs in presence of 25% human heat-inactivated serum by broth dilution method; format: functional; conditions: ATCC 25922, 18 h
Staphylococcus aureus [4] = assay: Bactericidal activity against Staphylococcus aureus ATCC 25923; format: functional; conditions: read-out: MBC99.9
How it was run: (§2)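 Wells from the 24 h, 37 °C MHB microdilution plates (bacteria at a final (0.5−1) × 10^5 CFU/mL; peptide diluted in 0.2% BSA) were plated on agar and incubated overnight. MBC is the lowest concentration killing >99.9% of cells. Each test was reproduced at least 3 times.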

Escherichia coli [5] = assay: Antibacterial activity against Escherichia coli ATCC 25922 after 18 hrs in presence of MgCl2 by broth dilution method; format: functional; conditions: ATCC 25922, 18 h
Escherichia coli [6] = assay: Antibacterial activity against Escherichia coli ATCC 25922 after 18 hrs in presence of NH4Cl by broth dilution method; format: functional; conditions: ATCC 25922, 18 h
Escherichia coli [7] = assay: Antibacterial activity against Escherichia coli ATCC 25922 after 18 hrs in presence of KCl by broth dilution method; format: functional; conditions: ATCC 25922, 18 h
Escherichia coli [8] = assay: Antibacterial activity against Escherichia coli ATCC 25922 after 18 hrs in presence of CaCl2 by broth dilution method; format: functional; conditions: ATCC 25922, 18 h
[9] = Antibacterial activity against Salmonella pullorum ATCC 7913 after 24 hrs; format: functional, Salmonella enterica subsp. enterica serovar Pullorum; conditions: Salmonella enterica, ATCC 7913, 24 h; how it was run: as §1
Escherichia coli [10] = assay: Antibacterial activity against Escherichia coli ATCC 25922 after 18 hrs in presence of FeCl3 by broth dilution method; format: functional; conditions: ATCC 25922, 18 h
Escherichia coli [11] = assay: Bactericidal activity against Escherichia coli ATCC 25922; format: functional; conditions: read-out: MBC99.9; how it was run: as §2
[12] = system: Staphylococcus epidermidis; assay: Antibacterial activity against Staphylococcus epidermidis ATCC 12228 after 24 hrs; format: functional; conditions: ATCC 12228, 24 h; how it was run: as §1
Staphylococcus aureus [13] = assay: Antibacterial activity against Staphylococcus aureus ATCC 29213 after 24 hrs; format: functional; conditions: ATCC 29213, 24 h
How it was run: (§3)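 Modified NCCLS broth microdilution. Mid-log bacteria at (0.5−1) × 10^5 CFU/mL in MHB were mixed 1:1 with peptide serially diluted in 0.2% BSA and incubated 24 h at 37 °C. Absorbance was read at 492 nm; MIC is the lowest concentration inhibiting 95% of growth. At least 3 repeats.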

Salmonella typhimurium [14] = assay: Antibacterial activity against Salmonella typhimurium ATCC 14028 after 24 hrs; format: functional, Salmonella enterica subsp. enterica serovar Typhimurium; conditions: Salmonella enterica, ATCC 14028, 24 h; how it was run: as §1
Staphylococcus aureus [15] = assay: Antibacterial activity against Staphylococcus aureus ATCC 25923 after 24 hrs; format: functional; conditions: ATCC 25923, 24 h; how it was run: as §3
Salmonella typhimurium [16] = assay: Bactericidal activity against Salmonella typhimurium ATCC 14028; format: functional, Salmonella enterica subsp. enterica serovar Typhimurium; conditions: Salmonella enterica, read-out: MBC99.9; how it was run: as §2
Staphylococcus aureus [17] = assay: Bactericidal activity against Staphylococcus aureus ATCC 29213; format: functional; conditions: read-out: MBC99.9; how it was run: as §2
[18] = system: Staphylococcus epidermidis; assay: Bactericidal activity against Staphylococcus epidermidis ATCC 12228; format: functional; conditions: read-out: MBC99.9; how it was run: as §2
Staphylococcus aureus [19] = assay: Bactericidal activity against methicillin-resistant Staphylococcus aureus ATCC 4330; format: functional; conditions: read-out: MBC99.9
How it was run: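 Bacteria at (0.5−1) × 10^5 CFU/mL in MHB were exposed to serially diluted peptide (0.2% BSA) for 24 h at 37 °C, then 50 μL aliquots were plated on agar overnight. MBC is the lowest concentration killing >99.9% of cells. At least 3 repeats.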

Escherichia coli [20] = assay: Antibacterial activity against Escherichia coli ATCC 25922 after 18 hrs in presence of NaCl by broth dilution method; format: functional; conditions: ATCC 25922, 18 h
Escherichia coli [21] = assay: Antibacterial activity against Escherichia coli ATCC 25922 after 18 hrs in presence of ZnCl2 by broth dilution method; format: functional; conditions: ATCC 25922, 18 h
Staphylococcus aureus [22] = assay: Antibacterial activity against methicillin-resistant Staphylococcus aureus ATCC 4330 after 24 hrs; format: functional; conditions: ATCC 4330, 24 h; how it was run: as §3
Escherichia coli [23] = assay: Antibacterial activity against Escherichia coli ATCC 25922 after 18 hrs in presence of 12.5% human heat-inactivated serum by broth dilution method; format: functional; conditions: ATCC 25922, 18 h
Escherichia coli [24] = assay: Antibacterial activity against Escherichia coli ATCC 25922 after 24 hrs; format: functional; conditions: ATCC 25922, 24 h; how it was run: as §1
[25] = Bactericidal activity against Salmonella pullorum ATCC 7913; format: functional, Salmonella enterica subsp. enterica serovar Pullorum; conditions: Salmonella enterica, read-out: MBC99.9; how it was run: as §2
Escherichia coli [26] = assay: Bactericidal activity against Escherichia coli 1005; format: functional; conditions: read-out: MBC99.9; how it was run: as §2

Work on `CC[C@H](C)CCCCC(=O)N[C@@H](CCN)C(=O)N[C@H](C(=O)N[C@@H](CCN)C(=O)N[C@H]1CCNC(=O)[C@H]([C@@H](C)O)NC(=O)[C@H](CCN)NC(=O)[C@H](CCN)NC(=O)[C@H](CC(C)C)NC(=O)[C@@H](Cc2ccccc2)NC(=O)[C@H](CCN)NC1=O)[C@@H](C)O` (X1-[Dab]T[Dab][Dab][Dab][dF]L[Dab][Dab]T; lactam 4-C) yielded an MIC95 (Escherichia coli [1]) of 1 µM (≈ 1.2 µg/mL), an MIC (Escherichia coli [2]) of 4 µM and an MIC (Escherichia coli [3]) of 2 µM. It also gave an MBC (Staphylococcus aureus [4]) of 64 µM (≈ 77 µg/mL), an MIC (Escherichia coli [5]) of 4 µM and an MIC (Escherichia coli [6]) of 2 µM. It also gave an MIC (Escherichia coli [7]) of 2 µM, an MIC (Escherichia coli [8]) of 2 µM and an MIC95 [9] of 1 µM (≈ 1.2 µg/mL). For the same compound, the MIC (Escherichia coli [10]) was 2 µM, the MBC (Escherichia coli [11]) was 4 µM (≈ 4.81 µg/mL) and the MIC95 [12] was 32 µM (≈ 38.5 µg/mL). The MIC95 (Staphylococcus aureus [13]) was 64 µM (≈ 77 µg/mL), the MIC95 (Salmonella typhimurium [14]) was 2 µM (≈ 2.41 µg/mL) and the MIC95 (Staphylococcus aureus [15]) was 32 µM (≈ 38.5 µg/mL). It also gave an MBC (Salmonella typhimurium [16]) of 2 µM (≈ 2.41 µg/mL), an MBC (Staphylococcus aureus [17]) of 64 µM (≈ 77 µg/mL) and an MBC [18] of 32 µM (≈ 38.5 µg/mL). For the same compound, the MBC (Staphylococcus aureus [19]) was 64 µM (≈ 77 µg/mL), the MIC (Escherichia coli [20]) was 8 µM and the MIC (Escherichia coli [21]) was 2 µM. The MIC95 (Staphylococcus aureus [22]) was 64 µM (≈ 77 µg/mL), the MIC (Escherichia coli [23]) was 2 µM and the MIC95 (Escherichia coli [24]) was 2 µM (≈ 2.41 µg/mL). It also gave an MBC [25] of 2 µM (≈ 2.41 µg/mL) and an MBC (Escherichia coli [26]) of 2 µM (≈ 2.41 µg/mL).
